Measured values reported in ChEMBL document CHEMBL1687766, “In vitro activity of the new multivalent glycopeptide-cephalosporin antibiotic TD-1792 against vancomycin-nonsusceptible Staphylococcus isolates” (Antimicrob Agents Chemother, 2010).
Converted amounts (≈) assume the structure as drawn.

How the values were obtained:
Format in all cases: functional
[1] = system: Staphylococcus aureus; experiment: Antimicrobial activity against vancomycin-intermediate Staphylococcus aureus isolate NJ992 assessed as bacterial count at 4 times MIC after 24 hrs by colony counting method
How it was run: (§1)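 24-h time-kill run in triplicate in supplemented Mueller-Hinton broth (12.5 μg/ml Mg, 25 μg/ml Ca), adjusted to 1.1–1.3 mM Ca for daptomycin. […] Samples were taken at 0, 1, 4, 8 and 24 h and counted on BHI agar after 24 h at 35°C. Value is log10 CFU/ml change from baseline at 24 h.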

[2] = system: Staphylococcus aureus; experiment: Antimicrobial activity against vancomycin-intermediate Staphylococcus aureus isolate MU50 assessed as bacterial count at 16 times MIC after 24 hrs by colony counting method in presence of 50% human serum
How it was run: (§2)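 Triplicate 24-h time-kill in 50% human serum (heated 56°C 1 h, filtered) mixed with supplemented Mueller-Hinton broth, giving final 25 μg/ml Ca broth strength for TD-1792 and 50 for daptomycin. […] Samples from 0 to 24 h were counted on BHI agar (35°C, 24 h). Value is log10 CFU/ml change from baseline.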

[3] = system: Staphylococcus aureus; experiment: Ratio of MIC for vancomycin-intermediate Staphylococcus aureus in presence of 50% human serum to MIC for vancomycin-intermediate Staphylococcus aureus
[4] = system: Staphylococcus aureus; experiment: Antimicrobial activity against vancomycin-intermediate Staphylococcus aureus isolate NJ992 assessed as bacterial count at 32 times MIC after 24 hrs by colony counting method in presence of 50% human serum; how it was run: as §2
[5] = system: Staphylococcus aureus; experiment: Ratio of MIC for vancomycin-intermediate Staphylococcus aureus isolate MU50 in presence of 50% human serum to MIC for vancomycin-intermediate Staphylococcus aureus isolate MU50
How it was run: (§3)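 Ratio of the broth microdilution MIC (5 × 10^5 CFU/ml, 24 h, 35°C, duplicate) measured in 50% heat-treated human serum/supplemented Mueller-Hinton broth to the MIC measured in supplemented broth alone.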

[6] = system: Staphylococcus aureus; experiment: Antimicrobial activity against vancomycin-intermediate Staphylococcus aureus isolate MU50 assessed as bacterial count at 8 times MIC after 24 hrs by colony counting method in presence of 50% human serum; how it was run: as §2
[7] = system: Staphylococcus aureus; experiment: Antimicrobial activity against vancomycin-heteroresistant Staphylococcus aureus after 24 hrs by microdilution method in presence of 50% human serum
How it was run: (§4)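 Broth microdilution per CLSI, inoculum 5 × 10^5 CFU/ml, 24 h at 35°C, in duplicate. Medium was 50% (vol/vol) human serum plus 50% broth, final 25 SMHB for TD-1792 and 50 SMHB for daptomycin. Serum was heated 56°C for 1 h and filtered through 0.8, 0.5 and 0.22 μm. MBC by plating clear wells on BHI agar.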

[8] = system: Staphylococcus aureus; experiment: Antimicrobial activity against vancomycin-resistant Staphylococcus aureus isolate PA assessed as bacterial count at 8 times MIC after 24 hrs by colony counting method in presence of 50% human serum
How it was run: (§5)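 Time-kill in triplicate, starting inoculum 5 × 10^6 CFU/ml from a mid-exponential culture. Medium was 50% heat-treated, filtered human serum plus 50% broth, final 25 SMHB for TD-1792 and 50 SMHB for daptomycin. Drug at multiples of MIC. Samples to 24 h were plated on BHI agar for 24 h at 35°C. Value is the log10 CFU/ml change from baseline at 24 h.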

[9] = system: Staphylococcus aureus; experiment: Antimicrobial activity against vancomycin-resistant Staphylococcus aureus isolate MI assessed as bacterial count at 4 times MIC after 24 hrs by colony counting method
How it was run: (§6)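 Time-kill in triplicate. Mid-exponential culture (OD600 ~0.3) diluted in supplemented Mueller-Hinton broth to 5 × 10^6 CFU/ml. Daptomycin was run at physiologic calcium, 1.1 to 1.3 mM. […] Samples at 0, 1, 4, 8 and 24 h were diluted in cold saline or vacuum filtered, then spiral-plated on BHI agar for 24 h at 35°C. Value is the log10 CFU/ml change from baseline at 24 h.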

[10] = system: Staphylococcus aureus; experiment: Antimicrobial activity against vancomycin-resistant Staphylococcus aureus isolate NY after 24 hrs by microdilution method in presence of 50% human serum; how it was run: as §4
[11] = system: Staphylococcus aureus; experiment: Antimicrobial activity against vancomycin-intermediate Staphylococcus aureus isolate NJ992 assessed as bacterial count at 16 times MIC after 24 hrs by colony counting method in presence of 50% human serum; how it was run: as §5
[12] = system: Staphylococcus aureus; experiment: Antimicrobial activity against vancomycin-intermediate Staphylococcus aureus isolate NJ992 assessed as bacterial count at 8 times MIC after 24 hrs by colony counting method; how it was run: as §1
[13] = system: Staphylococcus aureus; experiment: Antimicrobial activity against vancomycin-resistant Staphylococcus aureus isolate MI assessed as bacterial count at 8 times MIC after 24 hrs by colony counting method in presence of 50% human serum; how it was run: as §5
[14] = system: Staphylococcus aureus; experiment: Antimicrobial activity against vancomycin-resistant Staphylococcus aureus isolate MI assessed as bacterial count at 16 times MIC after 24 hrs by colony counting method in presence of 50% human serum; how it was run: as §5
[15] = system: Staphylococcus haemolyticus; experiment: Ratio of MIC for vancomycin-intermediate Staphylococcus haemolyticus in presence of 50% human serum to MIC for vancomycin-intermediate Staphylococcus haemolyticus; how it was run: as §3
[16] = system: Staphylococcus aureus; experiment: Antimicrobial activity against vancomycin-intermediate Staphylococcus aureus isolate MU50 after 24 hrs by microdilution method in presence of 50% human serum; details: isolate MU50, 24 h; how it was run: as §4
[17] = system: Staphylococcus aureus; experiment: Antimicrobial activity against vancomycin-intermediate Staphylococcus aureus isolate NJ992 assessed as bacterial count at 32 times MIC after 24 hrs by colony counting method; how it was run: as §1
[18] = system: Staphylococcus aureus; experiment: Antimicrobial activity against vancomycin-resistant Staphylococcus aureus isolate MI after 24 hrs by microdilution method
How it was run: (§7)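 Broth microdilution per CLSI, inoculum 5 × 10^5 CFU/ml, Mueller-Hinton broth with 12.5 μg/ml magnesium and 25 μg/ml calcium (SMHB). Daptomycin was instead tested in SMHB at physiologic calcium (final 1.1 to 1.3 mM). Incubation 24 h at 35°C; MIC read; run in duplicate. MBC from 5-μl samples of clear wells plated on BHI agar, 24 h at 35°C.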

[19] = system: Staphylococcus aureus; experiment: Antimicrobial activity against vancomycin-intermediate Staphylococcus aureus isolate MU50 assessed as bacterial count at 32 times MIC after 24 hrs by colony counting method in presence of 50% human serum; how it was run: as §2
[20] = system: Staphylococcus aureus; experiment: Antimicrobial activity against vancomycin-intermediate Staphylococcus aureus after 24 hrs by microdilution method in presence of 50% human serum; details: for MBC / MIC50 / MIC90: Staphylococcus aureus, 24 h; how it was run: as §4
[21] = system: Staphylococcus aureus; experiment: Antimicrobial activity against vancomycin-heteroresistant Staphylococcus aureus after 24 hrs by microdilution method; details: Staphylococcus aureus, 24 h; how it was run: as §7
[22] = system: Staphylococcus aureus; experiment: Antimicrobial activity against vancomycin-resistant Staphylococcus aureus isolate NY after 24 hrs by microdilution method; how it was run: as §7
[23] = system: Staphylococcus aureus; experiment: Antimicrobial activity against vancomycin-resistant Staphylococcus aureus isolate MI assessed as bacterial count at 8 times MIC after 24 hrs by colony counting method; how it was run: as §6

Compound | log10CFU/ml [1] | log10CFU/ml [2] | Ratio [3] | log10CFU/ml [4] | Ratio [5] | log10CFU/ml [6] | MBC [7] [µg/mL] | MIC50 [7] [µg/mL] | MIC90 [7] [µg/mL] | log10CFU/ml [8] | log10CFU/ml [9] | MBC [10] [µg/mL] | MIC [10] [µg/mL] | log10CFU/ml [11] | log10CFU/ml [12] | log10CFU/ml [13] | log10CFU/ml [14] | Ratio [15] | MBC [16] [µg/mL] | MIC [16] [µg/mL] | other results
CN[C@H](CC(C)C)C(=O)N[C@H]1C(=O)N[C@@H](CC(N)=O)C(=O)N[C@H]2C(=O)N[C@H]3C(=O)N[C@H](C(=O)N[C@H](C(=O)NCCCO/N=C(\C(=O)N[C@@H]4C(=O)N5C(C(=O)[O-])=C(C[n+]6ccccc6)CS[C@H]45)c4nc(N)sc4Cl)c4cc(O)cc(O)c4-c4cc3ccc4O)[C@H](O)c3ccc(c(Cl)c3)Oc3cc2cc(c3O[C@@H]2O[C@H](CO)[C@@H](O)[C@H](O)[C@H]2O[C@H]2C[C@](C)(N)[C@H](O)[C@H](C)O2)Oc2ccc(cc2Cl)[C@H]1O | 3.84 | 4.37 | 2 | 4.92 | 2 | 3.6 | 0.03 | 0.25 | 0.5 | 4.65 | 2.95 | 0.5 | 0.25 | 4.76 | 4.48 | 4.06 | 4.11 | 2 | 0.25 | 0.25 | log10CFU/ml [17]: 5; MBC [18]: 0.5 µg/mL (≈ 0.252 µM); MIC [18]: 0.25 µg/mL (≈ 0.126 µM); log10CFU/ml [19]: 4.81; MBC50 [20]: 0.25 µg/mL; MBC90 [20]: 0.5 µg/mL; MBC [20]: 0.03 µg/mL; MIC50 [20]: 0.25 µg/mL; MIC90 [20]: 0.5 µg/mL; MBC [21]: 0.015 µg/mL (≈ 0.00756 µM); MIC50 [21]: 0.06 µg/mL (≈ 0.0303 µM); MIC90 [21]: 0.125 µg/mL (≈ 0.063 µM); MBC [22]: 0.06 µg/mL (≈ 0.0303 µM); MIC [22]: 0.03 µg/mL (≈ 0.0151 µM); log10CFU/ml [23]: 3.27
CCCCCCCCCC(=O)N[C@@H](Cc1c[nH]c2ccccc12)C(=O)N[C@H](CC(N)=O)C(=O)N[C@@H](CC(=O)O)C(=O)N[C@@H]1C(=O)NCC(=O)N[C@@H](CCCN)C(=O)N[C@@H](CC(=O)O)C(=O)N[C@H](C)C(=O)N[C@@H](CC(=O)O)C(=O)NCC(=O)N[C@H](CO)C(=O)N[C@@H]([C@H](C)CC(=O)O)C(=O)N[C@@H](CC(=O)c2ccccc2N)C(=O)O[C@@H]1C | 3.61 | 5.09 | 2 | 5.04 | 2 | 4.13 | 1 | 1 | 4 | 5.11 | 4.59 | 0.25 | 0.25 | 5.03 | 3.86 | 4.69 | 4.6 | 2 | 2 | 2 | log10CFU/ml [17]: 4.93; MBC [18]: 0.25 µg/mL (≈ 0.154 µM); MIC [18]: 0.25 µg/mL (≈ 0.154 µM); log10CFU/ml [19]: 5.23; MBC50 [20]: 4 µg/mL; MBC90 [20]: 8 µg/mL; MBC [20]: 1 µg/mL; MIC50 [20]: 1 µg/mL; MIC90 [20]: 4 µg/mL; MBC [21]: 0.25 µg/mL (≈ 0.154 µM); MIC50 [21]: 1 µg/mL (≈ 0.617 µM); MIC90 [21]: 1 µg/mL (≈ 0.617 µM); MBC [22]: 0.125 µg/mL (≈ 0.0771 µM); MIC [22]: 0.125 µg/mL (≈ 0.0771 µM); log10CFU/ml [23]: 5
